Series [1] in a line: Binding affinity to human NRAS G-quadruplex FAM-GGGAGGGGCGGGUCUGGG-TAMRA RNA assessed as quenching of fluorescence emission by FRET titration assay. The method in brief:
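RNA quadruplex, 200 nM, dual-labelled with FAM and TAMRA, in 50 mM Tris-HCl pH 7.4, 10 mM KCl. Titrated with ligand at r = 1–5 ([ligand]/[quadruplex]). The fraction of bound quadruplex was calculated from quenching of fluorescence and fitted to the Hill equation to give KD.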

In series [2] the test system is NIH3T3. The experiment in a line: Cellular uptake in mouse NIH/3T3 cells after 4 hrs by FACS flow cytometric analysis in presence of cytochalasin D. To be noted: nih3t3, 4 h. The format is ADME, cell-based. A general note: A flow cytometer gives signals particle by particle.
In series [3] the test system is NIH3T3. Briefly: Cellular uptake in mouse NIH/3T3 cells at 0.5 to 10 uM after 10 mins to 8 hrs by flow cytometric analysis. The format is ADME, cell-based. To be noted: nih3t3, 10 µM. In outline: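 Flow cytometric uptake of 10 μM ligand over time (15 min, 1, 2, 6, 8 h; T24, and up to 8 h in NIH 3T3 and 293). Cells plated at 5 × 10^4 per well the day before. Ligand fluorescence detected in FL3 (680 nm), at least 10,000 cells acquired.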

Series [4] relates to NIH3T3. Briefly: Cellular uptake in mouse NIH/3T3 cells at 0.5 to 10 uM after 8 hrs by flow cytometric analysis. The format is ADME, cell-based. To be noted: nih3t3, 8 h. In outline: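 Cells plated at 5 × 10^4 per well and treated next day with ligand at […] for 8 h. Then trypsinized, resuspended in PBS and analysed by flow cytometry (488 nm excitation, FL3 680 nm, log scale), at least 10,000 cells per sample. Uptake read from intrinsic ligand red fluorescence.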

A short description of series [5]: Binding affinity to human HRAS2 G-quadruplex FAM-CGGGGCGGGGCGGGGGCGGGGGCG-TAMRA DNA assessed as quenching of fluorescence emission by FRET titration assay. The method in brief: (§1)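 FRET titration of 200 nM oligonucleotide dual-labelled at its ends with carboxyfluorescein (donor) and tetramethylrhodamine (acceptor), in 50 mM Tris-HCl with KCl (100 mM for htelo and hras-1, 10 mM for KRAS and hras-2). Ligand binding quenches the emission, mainly the acceptor at 580 nm. The fraction of filled sites was fitted to the Hill equation to give apparent KD and the Hill coefficient.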

The nature of series [6]: Binding affinity to human HRAS1 G-quadruplex FAM-TCGGGTTGCGGGCGCAGGGCACGGGCG-TAMRA DNA assessed as quenching of fluorescence emission by FRET titration assay. The method in brief: as §1
The nature of series [7]: Binding affinity to mouse KRAS G-quadruplex FAM-GCGGGAGGGAGGGAAGGAGGGAGGGAGGGAG-TAMRA DNA assessed as quenching of fluorescence emission by FRET titration assay. In outline: as §1
A short description of series [8]: Binding affinity to human telomeric G-quadruplex FAM-TTAGGGTTAGGGTTAGGGTTAGGG-TAMRA DNA assessed as quenching of fluorescence emission by FRET titration assay. In outline:
as §1

Series [9] concerns T-24. Briefly: Binding affinity to interleukin-8 promoter DNA in human T24 cells at 0.5 to 5 uM treated for 24 hrs prior to transfection measured 72 hrs post transfection by dual-luciferase reporter gene assay relative to control. The series is classed as cell-based. To be noted: in the assay text read “5 uM” for “0.5 to 5 uM”. In outline:
(§2)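 T24 cells pretreated 24 h with ligand (0.5, 2.5, 5 μM). Then co-transfected with jet-PEI: firefly reporter (250 ng/well), either HRAS promoter wild type, HRAS promoter with 4 point mutations in the quadruplex motifs, or IL-8 promoter, plus CMV-Renilla (10 ng/well). Dual-Glo read 72 h post-transfection. Firefly/Renilla expressed as T/C × 100 relative to untreated cells.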
Background: In a reporter assay the amount or activity of a reporter protein is the signal.

In series [10] the test system is T-24. The experiment in a line: Cell cycle arrest in human T24 cells assessed as accumulation at G2/M phase at 10 uM after 48 to 72 hrs by FACS analysis relative to control. The series is classed as functional. The method in brief: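 T24 cells treated with 10 μM ligand for 48 or 72 h. Fixed 1 h at 4 °C in 70% ethanol, then stained with propidium iodide 0.05 mg/mL plus RNase A 0.1 mg/mL for 30 min at room temperature. Analysed by FACS (FL2). Phase percentages compared with control by t-test (p < 0.05).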

Series [11] relates to NIH3T3. The experiment in a line: Cytotoxicity against mouse NIH/3T3 cells at 1 to 30 uM after 72 hrs by resazurin assay. The settings on record: NIH3T3, 72 h. The format is cell-based. In outline: (§3)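 Cells seeded at 3000 per well the day before treatment, grown in DMEM with 10% FBS. Ligand added at 1, 2.5, 5, 10, 20, 30 μM for 72 h. Viability measured by resazurin and expressed as % of untreated cells; mean of three independent measurements. IC50 is the concentration reducing proliferation by 50%.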
(The colour change of resazurin is a common sign of viable cells or microbes.)

Series [12] relates to HEK293. Briefly: Cytotoxicity against human HEK293 cells expressing wild type HRAS at 1 to 30 uM after 72 hrs by resazurin assay. The series is classed as cell-based. The settings on record: HEK293, 72 h. In outline:
as §3

The test system of series [13] is T-24. Briefly: Cytotoxicity against human T24 cells expressing mutant HRAS at 1 to 30 uM after 72 hrs by resazurin assay. The format is functional, cell-based. The settings on record: T-24, 72 h. In outline: as §3
The subject of series [14] is T-24. Briefly: Binding affinity to HRAS quadruplex DNA mutant in human T24 cells assessed as reduction in gene expression at 0.5 to 5 uM treated for 24 hrs prior to transfection measured 72 hrs post transfection by dual-luciferase reporter gene assay relative to control. The series is classed as cell-based. The method in brief: as §2
Series [15] relates to T-24. The experiment in a line: Binding affinity to wild type HRAS quadruplex DNA in human T24 cells assessed as reduction in gene expression at 0.5 to 5 uM treated for 24 hrs prior to transfection measured 72 hrs post transfection by dual-luciferase reporter gene assay relative to control. The series is classed as cell-based. The arrangement: scale not given: the % may be the effect or the level left. In outline: as §2

Series [16] is filed under the species Homo sapiens. Briefly: Thermal stabilization of human HRAS1 G-quadruplex FAM-TCGGGTTGCGGGCGCAGGGCACGGGCG-TAMRA DNA assessed as change in melting temperature at 1:1 DNA:ligand ratio by FRET assay. In outline:
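FRET melting in 50 mM Tris-HCl pH 7.4 with an equimolar ligand:quadruplex ratio (r = 1). Conditions: NRAS RNA and hras-2 in 10 mM KCl; hras-1 in 100 mM KCl, with ΔTM taken from its second transition. Ramp 1 °C/min from 20 to 95 °C after 5 min equilibration. TM and ΔTM (±0.5 K) versus ligand-free quadruplex.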

Series [17] relates to T-24 (human). The experiment in a line: Cell cycle arrest in human T24 cells expressing mutant HRAS assessed as accumulation at G2/M phase at 10 uM after 24 hrs by FACS analysis.
Series [18] is filed under the species Homo sapiens. The experiment in a line: Thermal stabilization of human HRAS2 G-quadruplex FAM-CGGGGCGGGGCGGGGGCGGGGGCG-TAMRA DNA assessed as as change in melting temperature at 1:4 DNA:ligand ratio by FRET assay.

The source made the active and inactive calls. No cut-off for these calls is given here.

As a reminder, the Kd is the concentration at which binding is half-saturated. The term IC50 denotes the concentration at which inhibition is half-maximal. As for `N=C(N)NCCCNc1c2c(c(NCCCNC(=N)N)c3sccc13)C(=O)c1ccccc1C2=O`, the Kd came to 110 nM in series [1]; 230 nM in [5]; 300 nM in [6]; 180 nM in series [7]; 130 nM in series [8]. For the same molecule, the Drug uptake entry in series [2], in [3] and in [4] was “Active” each time. In addition, the outcome in series [9] and in series [14] was inactive. Further, the Activity in series [10] worked out at 12%; in series [15], 50%. For the same molecule, the IC50 in series [11] is more than 30000 nM; in series [12], more than 30000 nM; in [13], 19500 nM. Moreover, the deltaTm in series [16] was found to be 5 K; in [18], 17 K. For the same molecule, the outcome in [17] was Active.

Turning to `N=C(N)NCCCCNc1c2c(c(NCCCCNC(=N)N)c3sccc13)C(=O)c1ccccc1C2=O`, the Kd in series [1] amounted to 60 nM; in series [5], 280 nM; in [6] it was 210 nM; in series [7] it was 270 nM; in series [8] it was 180 nM. The Drug uptake result in [2], in series [3] and in series [4] was “Active” in each case. Further, the outcome in series [9] and in series [14] was inactive. Further, the figures for the Activity in series [10] and in [15] were 12% and 50%, respectively. Also, the IC50 in series [11] is more than 30000 nM; in series [12] it was more than 30000 nM; in series [13], 19100 nM. The deltaTm is 7 K in [16] and 26 K in [18]. The outcome in [17] was Active.

`N=C(N)NCCNc1c2c(c(NCCNC(=N)N)c3sccc13)C(=O)c1ccccc1C2=O`: the Kd in series [1] turned out to be 380 nM; in [5], 270 nM; in series [6], 340 nM; in series [7], 250 nM; in series [8], 150 nM. The Drug uptake result in series [2], in series [3] and in [4] was “Active” each time. Further, the outcome in series [9] and in [14] was inactive. The Activity was found to be 12% in series [10] and 25% in [15]. Moreover, the IC50 in series [11] was 20000 nM; in series [12], more than 30000 nM; in series [13] it was 4400 nM. The deltaTm in series [16] came to 5 K; in [18] it was 19 K. In addition, the outcome in series [17] was Active.

Regarding `N=C(N)NCCCNc1c2c(c(NCCNC(=N)N)c3sccc13)C(=O)c1ccccc1C2=O`, the Kd in series [1] is 90 nM; in series [5], 280 nM; in [6] it was 280 nM; in series [7] it was 230 nM; in [8], 330 nM. Also, the Drug uptake entry in [2], in [3] and in series [4] was “Active” in each case. Besides, the outcome in series [9] and in series [14] was inactive. Further, in series [10], the Activity was found to be 12%. Also, the IC50 in [11] was 20000 nM; in series [12], more than 30000 nM; in series [13] it was 6500 nM. For the same molecule, the results for the deltaTm in series [16] and in [18] were 8 K and 12 K, respectively. For the same molecule, in series [17], the result was Active.

As for `N=C(N)NCCCNc1c2c(c(NCCNC(=N)N)c3ccsc13)C(=O)c1ccccc1C2=O`, the Kd in [1] amounted to 120 nM; in series [5], 370 nM; in series [6], 360 nM; in [7] it was 210 nM; in [8], 320 nM. Further, the Drug uptake result in [2], in [3] and in series [4] was “Active” in each case. Also, the outcome in series [9] and in series [14] was inactive. The Activity is 12% in series [10] and 25% in [15]. The IC50 in series [11] was more than 30000 nM; in [12], 20000 nM; in [13], 7900 nM. Also, the deltaTm in [16] came out at 5 K; in [18], 17 K. The result in series [17] was Active.

These data come from ChEMBL document CHEMBL2346582, “Guanidino anthrathiophenediones as G-quadruplex binders: uptake, intracellular localization, and anti-Harvey-Ras gene activity in bladder cancer cells” (J Med Chem, 2013).
